The source made the active and inactive calls. The rule behind the calls is not given here.

This is an account of results in ChEMBL document CHEMBL3576816, “5'-Silylated 3'-1,2,3-triazolyl Thymidine Analogues as Inhibitors of West Nile Virus and Dengue Virus” (J Med Chem, 2015).

Series [1] has as its system West Nile virus. Put plainly: Antiviral activity against West Nile virus infected in BHK-WII RepRen1B cells assessed as inhibition of viral replication at 10 uM after 3 days by luciferase reporter gene assay relative to control. The format is functional. As to conditions: 72 h. The essentials:
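Compound (DMSO, 10 μM final) added next day in triplicate; lycorine 1 μM served as control inhibitor. Three days on, live-cell Renilla substrate (1:1000 in phenol-red-free DME, 10% FBS) replaced medium. Luminescence measured; triplicate means compared with DMSO-alone wells.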
(In general: Reporter assays use an easily measured gene product as a stand-in for the process of interest.)

Series [2] can be described thus: Cytotoxicity against BHK cells infected with Dengue virus replicon assessed as cell viability at 10 uM after 3 days by CellTiter 96 aqueous one solution cell proliferation assay relative to control. The format is cell-based, Mesocricetus auratus. As to conditions: hamster, bhk, 72 h, 10 µM. The procedure, abridged: (§1)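 DENV replicon BHK cells, 1.5 × 10^3/well, plated without antibiotic selection; next day compound in DMSO (10 μM final for screening, or eight serial dilutions), 3 days at 37°C, 5% CO2. Tetrazolium (MTS-type) reagent, absorbance 450 nm, triplicate means versus DMSO wells; CC50 = 50% reduction in proliferation; CC50s mean ± SD of two experiments, top dose 200 μM.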

Series [3] in a line: Cytotoxicity against BHK cells infected with Dengue virus replicon assessed as cell viability after 3 days by CellTiter 96 aqueous one solution cell proliferation assay. The format is cell-based, Mesocricetus auratus. Particulars: hamster, 72 h. The procedure, abridged:
as §1
A general note: Replicon systems follow genome replication, usually without infectious particles.

The test system of a further series is Human betaherpesvirus 5. Put plainly: Antiviral activity against Human cytomegalovirus. The class given is functional, organism-based.
Series [4] concerns unidentified influenza virus. Nature of the series: Antiviral activity against Influenzae virus. The format is functional, organism-based.
Series [5] has as its target Human immunodeficiency virus type 1 reverse transcriptase (Human immunodeficiency virus 1) (UniProt Q72547). Put plainly: Inhibition of HIV1 reverse transcriptase.
Series [6] in a line: Cytotoxicity against BHK cells infected with West Nile virus replicon assessed as cell viability after 3 days by CellTiter 96 aqueous one solution cell proliferation assay. The format is cell-based, Mesocricetus auratus. Particulars: hamster, 72 h. The essentials: (§2)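 WNV replicon BHK cells, about 3 × 10^3/well, plated without antibiotic selection; next day compound in DMSO (10 μM final for screening, or eight serial dilutions), 3 days at 37°C, 5% CO2. Tetrazolium reagent, absorbance 450 nm, triplicate means versus DMSO wells; CC50 = 50% reduction in proliferation; CC50s mean ± SD of two experiments, top dose 200 μM.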

In the next series the test system is dengue virus type 3. Put plainly: Displacement of [3H]-SAM from biotinylated Dengue virus 3 methyltransferase expressed in Escherichia coli at 20 uM preincubated for 20 mins followed by [3H]-SAM addition measured after 15 mins by scintillation counting analysis. The essentials: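 Biotinylated refolded E. coli-expressed DENV3 MTase (580 nM) with SPA beads (1.5 mg/mL) and 20 μM competitor (compound, SAM or sinefungin) in Tris pH 7.5 buffer with NaCl, KCl, MgCl2, MnCl2, CHAPS, 20 min at 23°C; 3H-SAM (425 nM) added, 15 min at 23°C, centrifuged, scintillation proximity counting.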
For orientation: Loss of bound radioactivity is the signal in a displacement assay; it reports binding, not function.

The nature of series [7]: Cytotoxicity against BHK cells infected with West Nile virus replicon assessed as cell viability at 10 uM after 3 days by CellTiter 96 aqueous one solution cell proliferation assay relative to control. The format is cell-based, Mesocricetus auratus. As to conditions: hamster, bhk, 72 h, 10 µM. The procedure, abridged:
as §2

A further series has as its system Hepatitis C virus. Put plainly: Antiviral activity against HCV. The class given is functional, organism-based. As to conditions: Hepacivirus hominis.
The subject of series [8] is Dengue virus. Put plainly: Antiviral activity against Dengue virus infected in BHK pD2-hRucPac-2ATG cells assessed as inhibition of viral replication after 3 days by luciferase reporter gene assay. The format is functional, organism-based. Particulars: 72 h. The essentials: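 BHK DENV subgenomic replicon line carrying Renilla luciferase, kept on 3 μg/mL puromycin; 1.5 × 10^3 cells/well plated without selection, compounds in DMSO added next day to triplicate wells, at 10 μM final for screening or eight serial dilutions. Live-cell Renilla substrate after 3 days, luminescence versus DMSO wells; EC50 = 50% luciferase reduction; MPA 1 μM control.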

Series [9] has as its system Human immunodeficiency virus 1. Put plainly: Antiviral activity against HIV1. The format is functional, organism-based.
Series [10] relates to Dengue virus. Nature of the series: Antiviral activity against Dengue virus infected in BHK pD2-hRucPac-2ATG cells assessed as inhibition of viral replication at 10 uM after 3 days by luciferase reporter gene assay relative to control. Particulars: 72 h. The class given is functional. The procedure, abridged:
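Renilla luciferase-bearing DENV subgenomic replicon BHK cells, kept on 3 μg/mL puromycin, seeded at 1.5 × 10^3/well without selection. Next day, 10 μM final compound in DMSO added to triplicate wells; MPA 1 μM as control inhibitor. After 3 days, medium swapped for live-cell Renilla substrate (1:1000, phenol-red-free DME, 10% FBS). Luminescence read; triplicate mean compared with DMSO-only wells.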

Series [11] relates to West Nile virus. Put plainly: Antiviral activity against West Nile virus infected in BHK-WII RepRen1B cells assessed as inhibition of viral replication after 3 days by luciferase reporter gene assay. As to conditions: 72 h. The format is functional, organism-based.

In general, inhibition refers to the percentage by which the read-out fell short of the control. Broadly, the CC50 is the concentration that lowers cell viability or growth by half. One may read the EC50 as the midpoint of the concentration-response curve. For the compound `Cc1cn([C@H]2C[C@H](n3nncc3-c3ccccc3)[C@@H](CO[Si](C)(C)C(C)(C)C)O2)c(=O)[nH]c1=O`, the inhibition at 10 µM with West Nile virus [1] was 93%; with Dengue virus [10], 51%. Further, the Activity in [2] is listed as 93%; in series [7], 99%. For the same compound, the CC50 is 31 µM in series [3] and 32 µM in series [6]. Moreover, the result (in the series on Human betaherpesvirus 5; in series [4]; in the series with Hepatitis C virus; in [9]) was inactive. The inhibition result in [5] is “inactive”. The inhibition entry in the series with dengue virus type 3 is “Active”. In addition, the values for the EC50 in the series with Dengue virus [8] and in the series on West Nile virus [11] were 14 µM and 8.4 µM, respectively.
As for `Cc1cn([C@H]2C[C@H](NC(=O)C(c3ccccc3)(c3ccccc3)c3ccccc3)[C@@H](CO[Si](C)(C)C(C)(C)C)O2)c(=O)[nH]c1=O`, the inhibition at 10 µM in the series with West Nile virus [1] stood at 54%; in the series on Dengue virus [10] it was 28%. Further, the Activity in series [2] and in series [7] was 100% each time. In addition, the result (in the series with Human betaherpesvirus 5; in series [4]; with Hepatitis C virus; in series [9]) was inactive. The inhibition result in [5] is “inactive”. Besides, in series [6], the CC50 was 15 µM. Moreover, the inhibition result in the series with dengue virus type 3 is “Active”. Further, the EC50 in the series on West Nile virus [11] was 9.9 µM.
Turning to `Cc1cn([C@H]2C[C@H](NC(=O)c3cccc4ccccc34)[C@@H](CO[Si](C)(C)C(C)(C)C)O2)c(=O)[nH]c1=O`, the results for the inhibition at 10 µM with West Nile virus [1] and in the series with Dengue virus [10] were 37% and 11%, respectively. For the same compound, the Activity in series [2] was 99%; in series [7] it was 94%. Also, the outcome (in the series on Human betaherpesvirus 5; in series [4]; with Hepatitis C virus; in series [9]) was inactive. Further, the inhibition entry in series [5] is “inactive”. Further, the CC50 in [6] is more than 200 µM. Besides, the inhibition result with dengue virus type 3 was “Active”. Also, the EC50 in the series with West Nile virus [11] amounted to 33 µM.
Turning to `Cc1cn([C@H]2C[C@H](NS(=O)(=O)c3ccc4ccccc4c3)[C@@H](CO[Si](C)(C)C(C)(C)C)O2)c(=O)[nH]c1=O`, the values for the CC50 in series [3] and in series [6] were 14 µM and 12 µM, respectively. Moreover, in the series on dengue virus type 3, the inhibition result was “Active”. In addition, the EC50 with Dengue virus [8] worked out at 7.4 µM; in the series with West Nile virus [11], 8.4 µM.
With `Cc1cn([C@H]2C[C@H](NC(=O)NC34CC5CC(CC(C5)C3)C4)[C@@H](CO[Si](C)(C)C(C)(C)C)O2)c(=O)[nH]c1=O`, the CC50 in series [6] stood at 16 µM. The inhibition entry with dengue virus type 3 was “Active”. For the same compound, the EC50 with West Nile virus [11] is 10 µM.
Take `Nc1ncnc2c1ncn2[C@@H]1O[C@H](C[C@@H](N)CC[C@H](N)C(=O)O)[C@@H](O)[C@H]1O`: the inhibition entry in the series with dengue virus type 3 is “Active”.
Regarding `Cc1cn([C@H]2C[C@H](N3C(=O)CSC3c3c4ccccc4cc4ccccc34)[C@@H](CO[Si](C)(C)C(C)(C)C)O2)c(=O)[nH]c1=O` (mixture of isomers), the inhibition at 10 µM in the series on West Nile virus [1] was 85%; with Dengue virus [10], 46%. In addition, the Activity is recorded as 97% in [2] and 90% in series [7]. Moreover, the result (in the series with Human betaherpesvirus 5; in [4]; with Hepatitis C virus; in series [9]) was inactive. Besides, the inhibition result in series [5] is “inactive”. For the same compound, the CC50 in [6] was determined as 27 µM. Moreover, the inhibition entry in the series on dengue virus type 3 is “Active”. In addition, the EC50 in the series on West Nile virus [11] turned out to be 9 µM.
For `Cc1cn([C@H]2C[C@H](NC(=O)Nc3cccc4ccccc34)[C@@H](CO[Si](C)(C)C(C)(C)C)O2)c(=O)[nH]c1=O`, the CC50 in series [3] came out at 23 µM. For the same compound, in the series on dengue virus type 3, the inhibition entry is “Active”. Besides, the EC50 with Dengue virus [8] was 11 µM.
As for `Cc1cn([C@H]2C[C@H](n3nncc3C3CCCCC3)[C@@H](CO[Si](C)(C)C(C)(C)C)O2)c(=O)[nH]c1=O`, the inhibition at 10 µM with West Nile virus [1] was found to be 85%; with Dengue virus [10], 75%. Besides, the Activity in [2] is on record as 93%; in series [7], 100%. In addition, the CC50 in [3] is 22 µM; in series [6] it was 24 µM. The result (in the series with Human betaherpesvirus 5; in series [4]; in the series on Hepatitis C virus; in series [9]) was inactive. Besides, the inhibition entry in [5] was “inactive”. Moreover, in the series on dengue virus type 3, the inhibition entry was “Active”. The EC50 in the series with Dengue virus [8] was 7.5 µM; in the series on West Nile virus [11], 7.1 µM.
In the case of `C[S+](CC[C@H](N)C(=O)[O-])C[C@H]1O[C@@H](n2cnc3c(N)ncnc32)[C@H](O)[C@@H]1O` (stereo partly specified), in the series with dengue virus type 3, the inhibition entry is “Active”.
`Cc1cn([C@H]2C[C@H](n3nncc3COc3ccccc3)[C@@H](CO[Si](C)(C)C(C)(C)C)O2)c(=O)[nH]c1=O`: the inhibition at 10 µM in the series on West Nile virus [1] is 50%; in the series on Dengue virus [10], 28%. Further, the Activity in series [2] is listed as 84%; in series [7] it was 100%. Also, the result (with Human betaherpesvirus 5; in [4]; with Hepatitis C virus; in series [9]) was inactive. Besides, the inhibition entry in series [5] is “inactive”.
`Cc1cn([C@H]2C[C@H](N3C(=O)CSC3c3ccccc3)[C@@H](CO[Si](C)(C)C(C)(C)C)O2)c(=O)[nH]c1=O` (mixture of isomers): the inhibition at 10 µM with West Nile virus [1] turned out to be 26%; with Dengue virus [10] it was 22%. Besides, the Activity in series [2] stood at 98%; in series [7] it was 94%. Also, the result (in the series on Human betaherpesvirus 5; in [4]; in the series on Hepatitis C virus; in series [9]) was inactive. Further, the inhibition result in series [5] is “inactive”.
Take `Cc1cn([C@H]2C[C@H](NC(=O)c3ccc4ccccc4n3)[C@@H](CO[Si](C)(C)C(C)(C)C)O2)c(=O)[nH]c1=O`: the inhibition at 10 µM in the series with West Nile virus [1] stood at 24%; in the series with Dengue virus [10] it was 51%. In addition, the results for the Activity in series [2] and in series [7] were 98% and 89%, respectively. Also, the result (with Human betaherpesvirus 5; in series [4]; with Hepatitis C virus; in series [9]) was inactive. Besides, in series [5], the inhibition entry was “inactive”.
For the compound `Cc1cn([C@H]2C[C@H](N3C(=O)CSC3c3ccc4[nH]ccc4c3)[C@@H](CO[Si](C)(C)C(C)(C)C)O2)c(=O)[nH]c1=O` (mixture of isomers), the inhibition at 10 µM in the series with West Nile virus [1] amounted to 92%; in the series on Dengue virus [10], 49%. The Activity in series [2] and in series [7] was 99% each time. In addition, the outcome (with Human betaherpesvirus 5; in series [4]; in the series with Hepatitis C virus; in series [9]) was inactive. For the same compound, the inhibition result in series [5] is “inactive”. Further, the CC50 in series [6] is 15 µM. In addition, the inhibition result with dengue virus type 3 is “Active”. Further, in the series on West Nile virus [11], the EC50 was 3.4 µM.
